Assay [1] relates to Enterococcus faecium. In words: In vitro antibacterial activity against gram-positive Enterococcus faecium ATCC 8043. Format: functional. A digest of the protocol:
(§1)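 Agar dilution MIC determination following the National Committee for Clinical Laboratory Standards recommendations.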

Assay [2] deals with Escherichia coli. Kind of assay: In vitro antibacterial activity against gram negative Escherichia coli KNK 437. Format: functional. In outline: as §1
Assay [3] relates to Staphylococcus aureus. Kind of assay: In vivo efficacy against Staphylococcus aureus NCTC 10649M in mouse. Format: functional. A digest of the protocol: (§2)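 Mouse protection model: mice infected intravenously with 100-fold LD50 of the organism. Compound given by subcutaneous injection or oral gavage at 1 and 5 h after infection, over a dose range. Deaths tracked for 7 days post-inoculation. ED50 is the dose giving 50% survival of treated mice over the trial.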

For assay [4], the system named is Escherichia coli. In words: In vivo efficacy against Escherichia coli JUHL in mouse protection test after subcutaneous administration. The note with it: Escherichia coli, sc; read-out: ED50. Format: functional. In outline:
as §2

In assay [5] the test system is Mus musculus. Kind of assay: IIn vivo efficacy against Escherichia coli JUHL in mouse protection test after administration by oral gavage. Format: functional. In outline:
as §2

The subject of assay [6] is Pseudomonas aeruginosa. In words: In vitro antibacterial activity against Gram-negative Pseudomonas aeruginosa 5007. In kind it is functional. A digest of the protocol: as §1
In assay [7] the test system is Pseudomonas aeruginosa. Kind of assay: In vitro antibacterial activity against gram negative P. aeruginosa DPHP 5263. In kind it is functional. A digest of the protocol:
as §1

For assay [8], the system named is Burkholderia cepacia. Kind of assay: In vitro antibacterial activity against gram negative Pseudomonas cepacia 2961. Format: functional. In outline: as §1
The subject of assay [9] is Staphylococcus aureus. Kind of assay: In vitro antibacterial activity against gram-positive Staphylococcus aureus 1775. In kind it is functional. In outline: as §1
Assay [10] relates to Staphylococcus aureus. Kind of assay: In vitro antibacterial activity against gram-positive Staphylococcus aureus NCTC 10649M. In kind it is functional. A digest of the protocol:
as §1

In assay [11] the test system is Streptococcus pyogenes. In words: In vitro antibacterial activity against gram positive Streptococcus pyogenes 930. In kind it is functional. A digest of the protocol:
as §1

Assay [12] deals with Pseudomonas aeruginosa. Kind of assay: In vivo efficacy against Pseudomonas aeruginosa 5007 in mouse protection test after subcutaneous administration. Conditions: Pseudomonas aeruginosa, sc; read-out: ED50. In kind it is functional. A digest of the protocol:
as §2

The subject of assay [13] is Mus musculus. Kind of assay: In vivo efficacy against Pseudomonas aeruginosa 5007 in mouse protection test […]. In kind it is functional. A digest of the protocol: as §2
In assay [14] the test system is Staphylococcus aureus. In words: In vivo efficacy against Staphylococcus aureus NCTC 10649M in mouse protection test after p.o. administration. Format: functional. Conditions: Staphylococcus aureus, po; read-out: ED50. A digest of the protocol:
as §2

In assay [15] the test system is Streptococcus pneumoniae. In words: In vivo efficacy against Streptococcus pneumoniae ATCC 6303 in mouse protection test after s.c. administration. In kind it is functional. The note with it: Streptococcus pneumoniae, sc; read-out: ED50. A digest of the protocol:
as §2

The subject of assay [16] is Mus musculus. In words: In vivo efficacy against Streptococcus pneumoniae ATCC 6303 in mouse protection test after administration by oral gavage. Format: functional. A digest of the protocol:
as §2

Assay [17] has as its system Escherichia coli. In words: In vivo efficacy against Escherichia coli JUHL in mouse protection test after p.o. administration. In kind it is functional. The note with it: Escherichia coli, po; read-out: ED50. In outline:
as §2

Assay [18] has as its system Pseudomonas aeruginosa. Kind of assay: Not Plasmodium species. Format: functional.
Assay [19] deals with Pseudomonas aeruginosa. In words: In vivo efficacy against Pseudomonas aeruginosa 5007 in mouse protection test after administration by oral gavage. The note with it: Pseudomonas aeruginosa, po; read-out: ED50. Format: functional. In outline:
as §2

Assay [20] relates to Mus musculus. In words: In vivo efficacy against Staphylococcus aureus NCTC 10649M in mouse protection test.
The mark [21] stands for this setting: Enterococcus faecium, ATCC 8043, read-out: MIC.
The mark [22] stands for this setting: Escherichia coli, read-out: MIC.
The mark [23] stands for this setting: Staphylococcus aureus, read-out: ED50.
Setting [24] is: Pseudomonas aeruginosa, read-out: MIC.
Setting [25] is: Pseudomonas aeruginosa, DPHP 5263, read-out: MIC.
[26] abbreviates: Burkholderia cepacia, read-out: MIC.
The mark [27] stands for this setting: Staphylococcus aureus, read-out: MIC.
Setting [28] is: Staphylococcus aureus, NCTC 10649, read-out: MIC.
The mark [29] stands for this setting: Streptococcus pyogenes, read-out: MIC.

Values after ≈ are worked out from the molar mass of the structure shown.

For orientation: MIC means the lowest concentration found to suppress growth. What is called ED50 is the dose that gives a 50% effect, or the effect in half of the subjects.

As to `Cc1c(N2C[C@@H]3OCCN[C@@H]3C2)c(F)cn2c(=O)c(C(=O)O)cc(C3CC3)c12`, the minimal inhibitory concentration (MIC) in assay [1] (setting [21]) was 0.1 µg/mL (≈ 0.258 µM); in [2] (setting [22]) it was 0.78 µg/mL (≈ 2.01 µM); in assay [6] (setting [24]) it was 1.56 µg/mL (≈ 4.03 µM); in [7] (setting [25]), 100 µg/mL (≈ 258 µM); in assay [8] (setting [26]) it was 6.2 µg/mL (≈ 16 µM); in assay [9] (setting [27]) it was 0.78 µg/mL (≈ 2.01 µM). Besides, the MIC in assay [10] (setting [28]) was determined as 0.002 µg/mL (≈ 0.00516 µM); in assay [11] (setting [29]), 0.1 µg/mL (≈ 0.258 µM). The ED50 in assay [3] was 4.8 mg/kg; in assay [3] (setting [23]) it was 2.7 mg/kg; in [4] it was over 5 mg/kg; in assay [5] it was over 20 mg/kg.

Turning to `Cc1c(N2CCCO2)c(F)cn2c(=O)c(C(=O)O)cc(C3CC3)c12`, the MIC in assay [1] (setting [21]) is 3.1 µg/mL (≈ 9.33 µM); in [2] (setting [22]) it was 6.2 µg/mL (≈ 18.7 µM); in [6] (setting [24]), 6.2 µg/mL (≈ 18.7 µM); in assay [7] (setting [25]), over 100 µg/mL; in assay [8] (setting [26]) it was 6.2 µg/mL (≈ 18.7 µM); in assay [9] (setting [27]), over 100 µg/mL. Also, the results for the MIC in assay [10] (setting [28]) and in [11] (setting [29]) were 0.78 µg/mL (≈ 2.35 µM) and 6.2 µg/mL (≈ 18.7 µM), respectively. For the same compound, the ED50 in assay [3] (setting [23]) was over 12 mg/kg; in assay [4], over 5 mg/kg.

With `Cc1c(N2CC[C@@H]3NCCC[C@@H]32)c(F)cn2c(=O)c(C(=O)O)cc(C3CC3)c12`, the MIC came to 3.1 µg/mL (≈ 8.04 µM) in assay [1] (setting [21]); 0.78 µg/mL (≈ 2.02 µM) in [2] (setting [22]); 3.1 µg/mL (≈ 8.04 µM) in [6] (setting [24]); 100 µg/mL (≈ 259 µM) in [7] (setting [25]); 25 µg/mL (≈ 64.9 µM) in assay [8] (setting [26]); 12.5 µg/mL (≈ 32.4 µM) in [9] (setting [27]). For the same compound, the MIC in assay [10] (setting [28]) is 0.2 µg/mL (≈ 0.519 µM); in [11] (setting [29]) it was 1.56 µg/mL (≈ 4.05 µM). Also, the ED50 in assay [12] is over 32 mg/kg; in assay [13], over 50 mg/kg; in assay [14], 23.9 mg/kg; in assay [3] (setting [23]) it was 7 mg/kg; in assay [4], 4.4 mg/kg; in assay [5], over 10 mg/kg.

As to `Cc1c(N2CCC[C@@H](NC3CC3)C2)c(F)cn2c(=O)c(C(=O)O)cc(C3CC3)c12`, the MIC in assay [1] (setting [21]) was 0.05 µg/mL (≈ 0.125 µM); in assay [2] (setting [22]), 0.1 µg/mL (≈ 0.25 µM); in assay [6] (setting [24]), 0.78 µg/mL (≈ 1.95 µM); in assay [7] (setting [25]), 25 µg/mL (≈ 62.6 µM); in [8] (setting [26]), 6.2 µg/mL (≈ 15.5 µM); in assay [9] (setting [27]), 3.1 µg/mL (≈ 7.76 µM). Further, the figures for the MIC in assay [10] (setting [28]) and in assay [11] (setting [29]) were 0.01 µg/mL (≈ 0.025 µM) and 0.02 µg/mL (≈ 0.0501 µM), respectively. Further, the ED50 in [12] is over 32 mg/kg; in [3] (setting [23]) it was 1.8 mg/kg; in assay [15] it was over 16 mg/kg.

On to `Cc1c(N2CC[C@H](NC3CC3)C2)c(F)cn2c(=O)c(C(=O)O)cc(C3CC3)c12`, for which the MIC amounted to 0.2 µg/mL (≈ 0.519 µM) in [1] (setting [21]); 0.2 µg/mL (≈ 0.519 µM) in assay [2] (setting [22]); 0.39 µg/mL (≈ 1.01 µM) in assay [6] (setting [24]); 12.5 µg/mL (≈ 32.4 µM) in [7] (setting [25]); 0.39 µg/mL (≈ 1.01 µM) in assay [8] (setting [26]); 0.39 µg/mL (≈ 1.01 µM) in assay [9] (setting [27]). Further, the MIC in assay [10] (setting [28]) was 0.02 µg/mL (≈ 0.0519 µM); in assay [11] (setting [29]), 0.05 µg/mL (≈ 0.13 µM). The ED50 in assay [12] was over 32 mg/kg; in assay [13], over 50 mg/kg; in assay [14] it was 25 mg/kg; in assay [3] (setting [23]), 3.6 mg/kg; in assay [16] it was 23.1 mg/kg; in [15], over 8 mg/kg. The ED50 in [17] came to 16.5 mg/kg; in assay [4] it was 5 mg/kg.

For `Cc1c(N2CCCC2)c(F)cn2c(=O)c(C(=O)O)cc(C3CC3)c12`, the MIC was 0.2 µg/mL (≈ 0.605 µM) in [1] (setting [21]); 0.39 µg/mL (≈ 1.18 µM) in assay [2] (setting [22]); over 100 µg/mL in assay [7] (setting [25]); 0.78 µg/mL (≈ 2.36 µM) in [18]; 0.78 µg/mL (≈ 2.36 µM) in [8] (setting [26]); 0.78 µg/mL (≈ 2.36 µM) in [9] (setting [27]). For the same compound, the MIC was determined as 0.02 µg/mL (≈ 0.0605 µM) in [10] (setting [28]) and 0.2 µg/mL (≈ 0.605 µM) in [11] (setting [29]). The results for the ED50 in assay [3] (setting [23]) and in assay [4] were over 12 mg/kg and over 50 mg/kg, respectively.

As for `Cc1c(N2C[C@@H](N)[C@H](C3CC3)C2)c(F)cn2c(=O)c(C(=O)O)cc(C3CC3)c12` (stereo in doubt), the minimum inhibitory concentration (MIC) was found to be 0.1 µg/mL (≈ 0.259 µM) in [1]; 0.2 µg/mL (≈ 0.519 µM) in assay [2]; 0.39 µg/mL (≈ 1.01 µM) in assay [6]; 3.1 µg/mL (≈ 8.04 µM) in assay [7]; 1.56 µg/mL (≈ 4.05 µM) in assay [8]; 0.78 µg/mL (≈ 2.02 µM) in assay [9]. For the same compound, the MIC in [10] and in [11] was 0.05 µg/mL (≈ 0.13 µM) in each case. The ED50 is over 32 mg/kg in assay [12]; 10.9 mg/kg in assay [14]; 25 mg/kg in [16]; 8 mg/kg in [15]; 10 mg/kg in [17]; 3.4 mg/kg in assay [4]. The ED50 is over 50 mg/kg in [19] and 1.5 mg/kg in assay [20].

The values above are taken from ChEMBL document CHEMBL1132437, “Synthesis and antimicrobial activity of 4H-4-oxoquinolizine derivatives: consequences of structural modification at the C-8 position” (1999).
